Results reported in ChEMBL document CHEMBL4184298, “Development of Potent Inhibitors of Receptor Tyrosine Kinases by Ligand-Based Drug Design and Target-Biased Phenotypic Screening” (J Med Chem, 2018).
Activity calls are given as the source filed them. The rule behind the calls is not given here.

Key:
MV4-11 = assay: Antiproliferative activity against human MV4-11 cells after 5 days by PrestoBlue assay; type: functional, cell-based
MOLM-13 = assay: Antiproliferative activity against human MOLM13 cells after 5 days by PrestoBlue assay; type: functional, cell-based
[1] = biological target: Epithelial discoidin domain-containing receptor 1 (Homo sapiens, UniProt Q08345); assay: Inhibition of wild-type human partial length DDR1 (R565 to V876 residues) expressed in bacterial expression system using poly [Glu, Try] 4:1 as substrate in presence of [gamma-33P]ATP
Summary of the method: (§1)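 Radiometric assay on recombinant kinase: ³³P incorporation into the kinase substrate was measured and activity was expressed relative to a DMSO control.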

Aurora kinase B = Aurora kinase B (Homo sapiens, UniProt Q96GD4); assay: Inhibition of wild-type human partial length AURKB (D25 to A303 residues) expressed in mammalian expression system using poly [Glu, Try] 4:1 as substrate in presence of [gamma-33P]ATP; summary of the method: as §1
[2] = biological target: T1, Tyrosine-protein kinase receptor UFO (Homo sapiens, UniProt P30530); assay: Inhibition of wild-type human partial length AXL (R497 to Y821 residues) expressed in bacterial expression system using poly [Glu, Try] 4:1 as substrate in presence of [gamma-33P]ATP
T1 sequence (P30530 whole entry): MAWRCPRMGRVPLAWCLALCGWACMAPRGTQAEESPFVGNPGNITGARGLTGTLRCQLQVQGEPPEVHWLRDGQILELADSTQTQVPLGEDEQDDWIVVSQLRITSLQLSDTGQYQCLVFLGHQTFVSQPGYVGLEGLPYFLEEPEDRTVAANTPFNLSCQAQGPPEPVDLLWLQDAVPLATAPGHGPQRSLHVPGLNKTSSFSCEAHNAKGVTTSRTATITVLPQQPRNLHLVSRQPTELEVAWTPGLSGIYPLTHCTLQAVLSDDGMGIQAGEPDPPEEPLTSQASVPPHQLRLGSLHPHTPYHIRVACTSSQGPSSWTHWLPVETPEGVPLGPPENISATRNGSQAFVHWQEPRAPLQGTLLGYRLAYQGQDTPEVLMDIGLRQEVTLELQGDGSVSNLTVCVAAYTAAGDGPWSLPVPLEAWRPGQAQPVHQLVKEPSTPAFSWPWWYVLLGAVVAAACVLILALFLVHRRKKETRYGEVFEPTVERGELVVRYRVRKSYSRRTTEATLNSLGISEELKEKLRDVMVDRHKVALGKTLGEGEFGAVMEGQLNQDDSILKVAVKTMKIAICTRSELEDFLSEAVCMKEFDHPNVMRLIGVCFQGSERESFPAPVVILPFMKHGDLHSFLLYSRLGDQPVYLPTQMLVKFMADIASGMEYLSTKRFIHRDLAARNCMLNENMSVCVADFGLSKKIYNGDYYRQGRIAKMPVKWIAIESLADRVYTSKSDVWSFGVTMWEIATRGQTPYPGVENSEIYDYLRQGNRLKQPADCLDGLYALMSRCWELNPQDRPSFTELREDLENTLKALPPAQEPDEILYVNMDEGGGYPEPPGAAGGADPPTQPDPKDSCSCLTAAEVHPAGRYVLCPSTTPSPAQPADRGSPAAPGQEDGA

[3] = biological target: Epidermal growth factor receptor (Homo sapiens, UniProt P00533); assay: Inhibition of wild-type human partial length EGFR (R669 to V1011 residues) expressed in bacterial expression system using poly [Glu, Try] 4:1 as substrate in presence of [gamma-33P]ATP; summary of the method: as §1
[4] = biological target: ALK tyrosine kinase receptor (Homo sapiens, UniProt Q9UM73); assay: Inhibition of wild-type human partial length ALK (I1088 to E1409 residues) expressed in mammalian expression system using poly [Glu, Try] 4:1 as substrate in presence of [gamma-33P]ATP; summary of the method: as §1
[5] = biological target: Receptor-type tyrosine-protein kinase FLT3 (Homo sapiens, UniProt P36888, D835Y); assay: Inhibition of human partial length FLT3 D835Y mutant (Q580 to Y969 residues) expressed in bacterial expression system using poly [Glu, Try] 4:1 as substrate in presence of [gamma-33P]ATP
Summary of the method: (§2)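 Recombinant kinase assays were run radiometrically by an outside contract service. Activity was read as 33P incorporation into each kinase's substrate and expressed relative to a DMSO control.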

[6] = biological target: Receptor-type tyrosine-protein kinase FLT3 (Homo sapiens, UniProt P36888, ITD); assay: Inhibition of human partial length FLT3 ITD mutant expressed in bacterial expression system using poly [Glu, Try] 4:1 as substrate in presence of [gamma-33P]ATP; summary of the method: as §2
[7] = biological target: Platelet-derived growth factor receptor alpha (Homo sapiens, UniProt P16234); assay: Inhibition of wild-type human partial length PDGFRA (V575 to D1002 residues) expressed in mammalian expression system using poly [Glu, Try] 4:1 as substrate in presence of [gamma-33P]ATP; summary of the method: as §1
[8] = (§3) Antiproliferative activity against mouse AXL-positive Breast cancer cells after 5 days by PrestoBlue assay; type: functional; conditions: 120 h
Summary of the method: (§4)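 Cell proliferation: AXL+ cells were exposed to 8-point half-log dilutions (0.03–100 μM). Viability was read with PrestoBlue reagent on day 5.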

Mus musculus = species on record: Mus musculus; assay: as §3; type: functional; summary of the method: as §4
[9] = Selectivity ratio of EC50 for human AXL-negative BT474 cells to EC50 for mouse AXL-positive breast cancer cells; type: functional
Summary of the method: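 AXL− BT474 and AXL+ cells were each dosed with 8-point half-log series (0.03–100 μM) and read by PrestoBlue at day 5 (n = 2). EC50s were fitted for each line, and the ratio is EC50(AXL−)/EC50(AXL+).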

BT-474 = assay: Antiproliferative activity against human AXL-negative BT474 cells after 5 days by PrestoBlue assay; type: functional, cell-based; conditions: BT-474, 120 h
Summary of the method: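 8-point half-log dose–response, 0.03–100 μM. Cell viability read with PrestoBlue reagent at day 5. EC50 calculated from the curves. SD from n = 2. Screened alongside an AXL+ line, with foretinib as the positive control.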

ALK tyrosine kinase receptor, sequence (Q9UM73 whole entry, the tested form may be a part): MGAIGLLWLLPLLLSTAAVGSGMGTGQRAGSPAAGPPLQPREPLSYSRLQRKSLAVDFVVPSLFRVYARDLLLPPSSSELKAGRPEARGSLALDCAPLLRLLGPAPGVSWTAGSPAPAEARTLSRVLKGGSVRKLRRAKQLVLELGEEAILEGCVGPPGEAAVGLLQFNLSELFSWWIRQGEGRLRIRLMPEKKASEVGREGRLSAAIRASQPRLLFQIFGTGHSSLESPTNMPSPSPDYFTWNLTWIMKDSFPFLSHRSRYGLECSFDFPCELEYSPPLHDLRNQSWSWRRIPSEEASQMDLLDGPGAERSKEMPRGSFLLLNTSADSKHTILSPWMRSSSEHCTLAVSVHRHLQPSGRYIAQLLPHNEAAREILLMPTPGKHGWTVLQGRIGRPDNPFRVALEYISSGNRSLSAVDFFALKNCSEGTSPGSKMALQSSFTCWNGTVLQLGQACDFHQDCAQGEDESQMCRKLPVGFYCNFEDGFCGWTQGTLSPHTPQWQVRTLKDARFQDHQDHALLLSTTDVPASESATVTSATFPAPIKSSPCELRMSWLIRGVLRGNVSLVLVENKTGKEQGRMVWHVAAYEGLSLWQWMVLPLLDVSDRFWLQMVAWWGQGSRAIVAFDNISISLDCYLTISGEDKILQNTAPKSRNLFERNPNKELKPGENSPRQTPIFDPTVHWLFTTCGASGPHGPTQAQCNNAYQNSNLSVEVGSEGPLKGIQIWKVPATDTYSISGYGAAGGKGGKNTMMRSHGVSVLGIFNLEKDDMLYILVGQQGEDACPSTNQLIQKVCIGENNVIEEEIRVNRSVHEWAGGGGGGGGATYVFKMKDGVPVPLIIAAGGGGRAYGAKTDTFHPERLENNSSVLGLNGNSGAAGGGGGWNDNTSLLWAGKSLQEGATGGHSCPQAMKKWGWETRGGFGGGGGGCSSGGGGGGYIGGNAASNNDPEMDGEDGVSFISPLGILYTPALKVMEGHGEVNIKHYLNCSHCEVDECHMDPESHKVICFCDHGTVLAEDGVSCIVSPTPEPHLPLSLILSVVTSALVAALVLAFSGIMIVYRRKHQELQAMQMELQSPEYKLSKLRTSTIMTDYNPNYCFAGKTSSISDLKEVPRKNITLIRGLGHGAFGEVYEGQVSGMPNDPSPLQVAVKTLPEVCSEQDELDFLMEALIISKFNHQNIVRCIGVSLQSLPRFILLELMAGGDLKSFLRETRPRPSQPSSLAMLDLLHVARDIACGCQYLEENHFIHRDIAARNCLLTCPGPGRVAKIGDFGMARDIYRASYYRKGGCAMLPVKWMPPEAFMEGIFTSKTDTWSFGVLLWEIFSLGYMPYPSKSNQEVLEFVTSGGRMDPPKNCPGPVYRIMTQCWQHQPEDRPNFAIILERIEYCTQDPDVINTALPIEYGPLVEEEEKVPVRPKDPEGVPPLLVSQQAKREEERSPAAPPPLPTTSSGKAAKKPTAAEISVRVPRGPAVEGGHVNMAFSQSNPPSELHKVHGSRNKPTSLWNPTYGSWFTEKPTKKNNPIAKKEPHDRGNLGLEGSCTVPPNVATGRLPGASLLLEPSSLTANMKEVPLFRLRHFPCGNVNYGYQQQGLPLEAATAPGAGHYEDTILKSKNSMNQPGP
Epidermal growth factor receptor, sequence (P00533 whole entry, the tested form may be a part): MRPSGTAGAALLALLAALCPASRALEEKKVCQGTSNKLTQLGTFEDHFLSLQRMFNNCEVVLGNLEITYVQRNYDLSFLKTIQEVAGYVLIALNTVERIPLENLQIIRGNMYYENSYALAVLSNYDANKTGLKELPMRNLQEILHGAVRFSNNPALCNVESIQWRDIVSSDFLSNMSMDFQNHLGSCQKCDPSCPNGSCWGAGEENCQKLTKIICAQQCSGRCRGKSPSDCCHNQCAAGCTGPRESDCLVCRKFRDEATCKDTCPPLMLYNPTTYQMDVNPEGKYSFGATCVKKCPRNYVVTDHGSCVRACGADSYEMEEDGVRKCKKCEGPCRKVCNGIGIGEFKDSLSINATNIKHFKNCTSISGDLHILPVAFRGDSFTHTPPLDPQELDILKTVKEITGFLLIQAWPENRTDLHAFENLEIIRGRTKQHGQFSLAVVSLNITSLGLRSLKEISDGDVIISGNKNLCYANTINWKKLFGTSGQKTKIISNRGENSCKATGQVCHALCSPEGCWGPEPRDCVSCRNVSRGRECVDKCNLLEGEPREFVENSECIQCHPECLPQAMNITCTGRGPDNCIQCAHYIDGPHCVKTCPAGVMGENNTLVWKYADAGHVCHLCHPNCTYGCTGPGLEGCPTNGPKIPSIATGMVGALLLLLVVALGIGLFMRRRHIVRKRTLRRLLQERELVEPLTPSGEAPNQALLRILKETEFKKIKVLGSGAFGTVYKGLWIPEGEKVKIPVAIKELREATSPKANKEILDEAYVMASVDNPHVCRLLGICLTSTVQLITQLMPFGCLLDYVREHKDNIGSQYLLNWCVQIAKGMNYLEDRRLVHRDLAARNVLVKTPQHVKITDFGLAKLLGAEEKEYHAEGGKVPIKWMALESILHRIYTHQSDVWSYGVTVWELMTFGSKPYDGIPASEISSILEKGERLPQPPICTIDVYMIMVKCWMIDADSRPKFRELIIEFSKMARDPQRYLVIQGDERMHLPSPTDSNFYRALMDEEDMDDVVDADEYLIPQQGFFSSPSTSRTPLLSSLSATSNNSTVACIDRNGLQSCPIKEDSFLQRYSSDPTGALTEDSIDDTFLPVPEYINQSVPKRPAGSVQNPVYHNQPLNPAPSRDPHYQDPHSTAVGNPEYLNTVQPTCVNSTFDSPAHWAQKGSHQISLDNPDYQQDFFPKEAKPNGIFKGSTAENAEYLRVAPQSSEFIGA
Aurora kinase B, sequence (Q96GD4 whole entry, the tested form may be a part): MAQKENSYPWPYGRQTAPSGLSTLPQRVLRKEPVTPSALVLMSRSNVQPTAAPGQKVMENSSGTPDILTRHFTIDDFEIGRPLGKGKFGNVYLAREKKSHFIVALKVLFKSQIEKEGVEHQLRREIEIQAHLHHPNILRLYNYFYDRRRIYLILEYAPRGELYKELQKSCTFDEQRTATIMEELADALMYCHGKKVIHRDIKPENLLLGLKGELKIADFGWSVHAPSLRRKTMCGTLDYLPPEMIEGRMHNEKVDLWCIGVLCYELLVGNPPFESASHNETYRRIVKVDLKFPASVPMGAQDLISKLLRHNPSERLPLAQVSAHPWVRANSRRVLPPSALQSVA
Epithelial discoidin domain-containing receptor 1, sequence (Q08345 whole entry, the tested form may be a part): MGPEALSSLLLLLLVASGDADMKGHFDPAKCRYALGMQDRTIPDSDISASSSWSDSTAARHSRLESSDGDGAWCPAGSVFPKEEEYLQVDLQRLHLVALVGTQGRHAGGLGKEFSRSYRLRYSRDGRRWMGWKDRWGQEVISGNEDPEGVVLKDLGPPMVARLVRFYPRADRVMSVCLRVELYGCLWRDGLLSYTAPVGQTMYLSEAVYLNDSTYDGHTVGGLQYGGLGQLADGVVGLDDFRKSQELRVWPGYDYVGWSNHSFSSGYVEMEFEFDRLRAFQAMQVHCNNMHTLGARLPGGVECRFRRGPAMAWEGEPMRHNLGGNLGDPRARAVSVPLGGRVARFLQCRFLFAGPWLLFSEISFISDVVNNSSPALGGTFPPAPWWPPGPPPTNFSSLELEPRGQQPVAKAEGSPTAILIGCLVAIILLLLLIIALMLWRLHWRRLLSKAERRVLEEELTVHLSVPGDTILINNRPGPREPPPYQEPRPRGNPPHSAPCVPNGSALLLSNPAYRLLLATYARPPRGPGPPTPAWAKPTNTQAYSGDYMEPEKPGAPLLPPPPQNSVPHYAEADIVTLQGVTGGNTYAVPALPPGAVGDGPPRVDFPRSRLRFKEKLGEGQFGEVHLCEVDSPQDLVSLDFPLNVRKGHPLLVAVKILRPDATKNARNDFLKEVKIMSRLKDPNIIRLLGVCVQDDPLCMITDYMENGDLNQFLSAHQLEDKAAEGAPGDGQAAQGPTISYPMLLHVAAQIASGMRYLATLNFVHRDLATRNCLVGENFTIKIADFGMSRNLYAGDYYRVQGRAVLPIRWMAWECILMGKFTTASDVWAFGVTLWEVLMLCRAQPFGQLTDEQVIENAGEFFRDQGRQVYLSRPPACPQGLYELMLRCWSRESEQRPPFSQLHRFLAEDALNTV

CNc1ncc2c(-c3ccc(N4CCN(C)CC4)nc3)nn(CC3CCCC3)c2n1
Activity (MV4-11): Active | Activity (MOLM-13): Active | IC50 [1]: 100 nM | IC50 (Aurora kinase B): 170 nM | IC50 [2]: 70 nM | IC50 [3]: > 10000 nM | IC50 [4]: 190 nM | IC50 [5]: 12 nM | IC50 [6]: 30 nM | IC50 [7]: 990 nM

CNc1ncc2c(-c3ccc(N4CCN(C(=O)C(C)(C)C)CC4)nc3)nn(CC3CCCC3)c2n1
IC50 [2]: 7200 nM

CNc1ncc2c(-c3ccc(OC)cc3)nn(CC3OCCO3)c2n1
EC50 [8]: ≤ 10000 nM | IC50 [2]: 1300 nM

Nc1nc(Nc2ccc3c(c2)CC[C@@H](N2CCCC2)CC3)nn1-c1cc2c(nn1)-c1ccccc1CCC2 [BEMCENTINIB]
Activity (MV4-11): Active | Activity (MOLM-13): Active | IC50 [1]: 20 nM | IC50 (Aurora kinase B): 100 nM | IC50 [3]: 3900 nM | IC50 [4]: 530 nM | IC50 [5]: 2 nM | IC50 [6]: 6 nM | IC50 [7]: 20 nM

CCN1CCN(c2ccc(-c3nn(Cc4cn(Cc5ccccc5)nn4)c4nc(NC)ncc34)cn2)CC1
Activity (Mus musculus): inactive | IC50 [2]: > 10000 nM

CNc1ncc2c(-c3ccc(N4CCNCC4)cc3)nn(Cc3cn(Cc4ccccc4)nn3)c2n1
Ratio EC50 [9]: <1 | Activity (Mus musculus): inactive | IC50 [2]: > 10000 nM

CNc1ncc2c(-c3ccc(N4CCN(C)CC4)nc3)nn(Cc3cn(Cc4ccccc4)nn3)c2n1
Activity (Mus musculus): inactive | IC50 [2]: 380 nM

CNc1ncc2c(-c3ccc(N4CCNCC4)nc3)nn(CC3CCCC3)c2n1
EC50 (BT-474): 1640 nM | Ratio EC50 [9]: 2 | EC50 [8]: 830 nM | IC50 [2]: 120 nM

CNc1ncc2c(-c3ccc(N4CCNCC4)nc3)nn(CC3OCCO3)c2n1
EC50 [8]: ≤ 10000 nM | IC50 [2]: 530 nM

CNc1ncc2c(-c3ccc(N4CCNCC4)nc3)nn(Cc3cn(-c4ccsc4C(=O)OC)nn3)c2n1
Activity (Mus musculus): Active | IC50 [2]: 780 nM

CNc1ncc2c(-c3ccc(N4CCN(C(=O)C(C)(C)C)CC4)nc3)nn(Cc3cn(Cc4ccccc4)nn3)c2n1
Activity (Mus musculus): inactive | IC50 [2]: 760 nM

CCN1CCN(c2ccc(-c3nn(CC4CCCC4)c4nc(NC)ncc34)cn2)CC1
IC50 [2]: 260 nM
